Bioassay records (PubChem)
SENP1 inh – human SENP1 catalytic domain inhibitors, primary screen, biochemical, FRET, uHTS; hit rate 0.21% among 360,000; inhibition, % at 10 µM; Sentrin-specific protease 1 (Homo sapiens), Q9P0U3; recombinant SENP1 catalytic domain, CyPet-SUMO1-YPet FRET cleavage;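 active = inhibition at least 30% at 10 µM, raw YFP signal under a set limit, fluorescence ratio 0.5 to 1.5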
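Test system: recombinant human SENP1 catalytic domain, His6-tagged / Medium: pH 8 Tris buffer with EDTA, NaCl, BME, BSA, NP40, catalase / Also added: SUMO1 FRET substrate flanked by Cypet and Ypet, 25 nM / Times: 50 min reaction at room temperature / Signal: FRET, CFP and YFP emission / Control set: no-enzyme low control and enzyme-plus-DMSO high control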
SENP8 block-1 – SENP8 protease inhibitors, primary screen, biochemical, luminescence; inhibition, % at 10 µM; hit rate 1.2% among 330,000; purified SENP8, Z-RLRGG-aminoluciferin cleavage; AID 2540, 2010; Sentrin-specific protease 8 (Homo sapiens), Q96LD8; in the data active = inhibition above about 50%
Target sequence (Q96LD8 whole entry, looked up): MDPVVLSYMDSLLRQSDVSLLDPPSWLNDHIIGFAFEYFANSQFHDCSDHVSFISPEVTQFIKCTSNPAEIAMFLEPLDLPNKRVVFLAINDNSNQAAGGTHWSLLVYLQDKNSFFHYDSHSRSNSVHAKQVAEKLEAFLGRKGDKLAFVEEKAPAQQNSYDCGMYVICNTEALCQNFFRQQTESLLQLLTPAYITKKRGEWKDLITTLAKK
Platelet DG rel – inhibitors of platelet dense granule secretion, primary screen, cell-based, MLPCN, human platelets; human platelet-rich plasma, SFLLRN dense granule ATP release, luminescence; inhibition, %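 (compounds screened at 7.5 µM in platelet-rich plasma)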; hit rate 0.22% among 300,000;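 active = mean replicate score, as percent of positive control, at or above 50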
SENP8 block-2 – human SENP8 protease inhibitors, primary screen, biochemical, fluorescence, Nedd8 protein substrate, uHTS. AID 602440, 2012. inhibition, % at 20 µM. Sentrin-specific protease 8 (Homo sapiens), Q96LD8. hit rate 0.64% among 360,000. recombinant SENP8; in the data active = inhibition mostly above about 40%, no sharp cut-off; inactive = mostly below about 27%
SENP7 block – SENP7 protease inhibitors, primary screen, biochemical, luminescence, uHTS; recombinant SENP7, Z-RLRGG-aminoluciferin luminescence, 40 min; inhibition, % at 5 µM; Sentrin-specific protease 7 (Homo sapiens), Q9BQF6; hit rate 1.5% among 330,000;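 active = inhibition above about 50% at the single test dose, limit read from the data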
Target sequence (Q9BQF6 706-1050 limits assumed): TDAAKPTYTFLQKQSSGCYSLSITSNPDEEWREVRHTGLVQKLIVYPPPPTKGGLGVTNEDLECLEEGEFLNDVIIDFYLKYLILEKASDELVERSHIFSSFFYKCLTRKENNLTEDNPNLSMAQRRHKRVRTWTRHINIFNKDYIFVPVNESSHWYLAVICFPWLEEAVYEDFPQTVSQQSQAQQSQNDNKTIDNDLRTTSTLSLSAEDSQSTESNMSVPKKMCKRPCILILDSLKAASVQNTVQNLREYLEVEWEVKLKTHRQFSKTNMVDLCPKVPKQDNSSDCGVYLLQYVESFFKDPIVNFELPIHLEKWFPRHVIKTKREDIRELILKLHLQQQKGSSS
SENP6 inh – SENP6 protease inhibitors, primary screen, biochemical, luminescence, uHTS; Sentrin-specific protease 6 (Homo sapiens), Q9GZR1; Recombinant SENP6 catalytic domain, aminoluciferin luminescence; inhibition, % at 10 µM; hit rate 1.8% among 330,000; AID 2599, 2010;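 active = inhibition above about 50% at the single tested dose, limit read from the data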
SENP8 confirm – SENP8 protease inhibitors, retest, confirmation, biochemical, luminescence, single concentration | shares compounds with SENP7 block | hit rate 40% among 6,200 | inhibition, % at 12.5 µM | Recombinant SENP8, Z-RLRGG-aminoluciferin luminescence, 60 min;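 active = mean inhibition across replicates above about 50%, limit read from the data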
SENP6 confirm – SENP6 protease inhibitors, confirmation, biochemical, luminescence, single concentration. hit rate 58% among 6,200. recombinant SENP6, Z-RLRGG-aminoluciferin luminescence. shares compounds with SENP7 block. inhibition, % at 12.5 µM
SENP7 confirm – SENP7 protease inhibitors, retest, confirmation, biochemical, luminescence, single concentration; shares compounds with SENP7 block; recombinant SENP7, Z-RLRGG-aminoluciferin luminescence, 40 min; inhibition, % at 12.5 µM; hit rate 69% among 6,200
Casp3 select – caspase-3 protease inhibitors, confirmation, selectivity assay for SENP inhibitor project, biochemical, single concentration; hit rate 60% among 6,200; AID 488918, 2010; shares compounds with SENP7 block; purified caspase-3, Z-DEVD-aminoluciferin luminescence, 60 min; inhibition, % at 12.5 µM;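 active = mean inhibition above about 50%, limit read from the data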
SENP luc ctr – counter-screen for SENP inhibitors: luminescence interference; shares compounds with SENP7 block; Pre-incubated SENP8/Z-RLRGG-aminoluciferin, luciferase luminescence interference; inhibition, % at 12.5 µM; hit rate 39% among 6,200; AID 488919;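 active = mean inhibition above about 50% when retested at one dose, limit read from the data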
Numbers stand for hits; . = inactive; / = not tested or not shown. This is a sample that favours compounds with a hit; in the whole collection about 2.6% have one here.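 Rule for the calls, unless noted: active = mean inhibition above about 50% in the one-dose retest (limit read from the data); inactive = the rest.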

SMILES	SENP1 inh	SENP8 block-1	Platelet DG rel	SENP8 block-2	SENP7 block	SENP6 inh	SENP8 confirm	SENP6 confirm	SENP7 confirm	Casp3 select	SENP luc ctr
CC(C)OC(=O)c1c(N)n(CC2CCCO2)c2nc3ccccc3nc12 (stereo not drawn)	.	.	.	.	.	51.3	.	.	.	.	.
N/C(=N\N=C\c1ccc(O)cc1O)N[N+](=O)[O-]	.	50.9	.	.	52.2	.	61.2	60.2	86.5	88.4	68.5
CCCNC(=O)c1c(N)n(CC2CCCO2)c2nc3ccccc3nc12 (stereo not drawn)	.	93.6	.	.	79.1	94.4	.	56.1	.	.	.
COC1C(C)OC(OC2CC(C)(O)Cc3cc4c(c(O)c32)C(=O)c2c(O)cc3c(c2C4=O)OC2OC3(C)C(O)C(N(C)C)C2O)C(OC)C1(C)OC (stereo not drawn)	.	/	/	41.0	/	/	/	/	/	/	/
CC(C)N1CCOC(c2ccc(O)c(O)c2)C1 (stereo not drawn)	.	/	/	.	/	/	/	/	/	/	/
COc1cc(C(c2c(C)[nH]n(-c3ccccc3)c2=O)c2c(C)[nH]n(-c3ccccc3)c2=O)cc(OC)c1OC	.	.	.	80.5	64.4	58.5	.	.	.	.	.
COC(=O)c1nc(-c2ccc3c(n2)C(=O)C(N)=C(OC)C3=O)c(N)c(-c2ccc(OC)c(OC)c2O)c1C	.	80.8	.	48.7	.	75.6	.	.	.	.	.
O=C(c1cc2c(s1)-c1ccccc1OC2)N1CCC2(CC1)OCCO2	.	70.4	.	.	83.6	83.7	74.8	75.4	93.6	83.7	79.5
COc1ccc(N2C(=O)NC(=O)/C(=C/c3ccc([N+](=O)[O-])s3)C2=O)cc1	.	.	.	69.2	.	.	/	/	/	/	/
O=C(Nc1ccccc1)c1c(O)[nH]c(=S)[nH]c1=O	.	51.8	.	.	61.4	63.3	61.6	54.2	88.4	81.9	59.6
NCCc1cc(O)c(O)cc1O	.	/	/	36.0	/	/	/	/	/	/	/
COc1cccc(N2C(=O)NC(=O)/C(=C/c3ccc4c(c3)Cc3ccccc3-4)C2=O)c1	.	.	.	.	.	.	/	/	/	/	/
COc1ccccc1N1C(=O)NC(=O)/C(=C/c2ccc([N+](=O)[O-])s2)C1=O	/	.	.	/	.	.	/	/	/	/	/
c1cc2c(cc1[C@H]1OC[C@H]3[C@@H]1CO[C@H]3c1ccc3c(c1)OCO3)OCO2	.	.	/	.	.	.	/	/	/	/	/
COc1cccc(N2C(=O)NC(=O)/C(=C/c3ccc([N+](=O)[O-])s3)C2=O)c1	.	.	.	47.5	.	.	/	/	/	/	/
CC(C)CCOC(=O)c1c(N)n(CC2CCCO2)c2nc3ccccc3nc12 (stereo not drawn)	.	.	.	.	.	.	/	/	/	/	/
CN(C)P1(N(C)C)=NC(C(F)(F)F)=NC(C(F)(F)F)=N1	.	.	.	.	.	.	/	/	/	/	/
CC(C)OCCCNC(=O)c1c(N)n(CC2CCCO2)c2nc3ccccc3nc12 (stereo not drawn)	.	91.7	.	.	66.0	94.3	.	.	.	.	.
COc1ccc(N2C(=O)NC(=O)/C(=C\c3ccc([N+](=O)[O-])s3)C2=O)cc1	.	.	.	44.2	.	.	/	/	/	/	/
Fc1cccc(F)c1-c1nc(-c2ccc(Cl)cc2)no1	.	65.0	.	.	61.2	71.2	.	65.9	63.4	.	.
NNCc1cccc(O)c1	.	72.5	.	.	56.4	81.4	.	.	55.1	51.8	73.0
COC(=O)C1=C(c2ccc(OC)c(OC)c2)C[C@@H]2CC[C@H]1N2C(=O)NC1CCCCC1	.	.	/	.	.	.	/	/	/	/	/
CCN(CC)c1ccc(/C=C2\C(=O)NC(=S)N(c3ccc(OC)cc3OC)C2=O)o1	78.3	.	.	.	.	.	/	/	/	/	/
CCSC(=O)N1CCCCCC1	.	.	/	.	.	.	/	/	/	/	/
Nc1ccncc1	.	.	.	.	.	.	/	/	/	/	/
SMILES	SENP1 inh	SENP8 block-1	Platelet DG rel	SENP8 block-2	SENP7 block	SENP6 inh	SENP8 confirm	SENP6 confirm	SENP7 confirm	Casp3 select	SENP luc ctr
NC(Cc1cc(O)c(O)cc1O)C(=O)O (stereo not drawn)	/	.	/	/	.	.	/	/	/	/	/
CN(CC#CCN1CCCC1)C(=O)c1cccc(Cl)c1	.	.	.	.	.	.	/	/	/	/	/
CC(C)c1ccc(N=Nc2c(O)[nH]c(=O)[nH]c2=O)cc1	.	.	.	.	.	.	/	/	/	/	/
Cc1cccc(OP(=O)(Oc2ccccc2)OC(c2ccccc2)C(F)(F)F)c1 (stereo not drawn)	.	.	.	.	.	.	/	/	/	/	/
O=C1NC(=O)C(=Cc2ccc(N3CCN(C(=O)c4ccccc4)CC3)c([N+](=O)[O-])c2)C(=O)N1	.	.	.	41.0	.	.	/	/	/	/	/
O=c1[nH]c(=S)[nH]c(O)c1N=Nc1ccc(SC(F)F)cc1	.	90.7	.	.	83.2	100.2	81.3	94.6	89.4	94.6	61.8
CCN(CC)C(=O)c1ccc(NC(=O)CN2CCc3cc(OC)c(OC)cc3C2)cc1	.	.	.	.	.	.	/	/	/	/	/
CCNCC(O)c1cccc(O)c1 (stereo not drawn)	.	.	.	.	.	.	/	/	/	/	/
CC(C)Cc1[nH]c(=O)c(C#N)c2c1CCC2	.	.	.	.	.	.	/	/	/	/	/
Nc1c(C(=O)OC2CCCCC2)c2nc3ccccc3nc2n1CC1CCCO1 (stereo not drawn)	.	.	.	.	.	.	/	/	/	/	/
COc1cc2[nH]c(=O)n(-c3ccccc3)c(=O)c2cc1OC	.	.	.	.	.	.	/	/	/	/	/
COc1cc2c(cc1OC)C13CCN4CC5CCOC6CC(=O)N2C1C6C5CC43 (stereo not drawn)	.	/	/	.	/	/	/	/	/	/	/
COc1ccc(N2C(=O)/C(=C/c3ccc(N(C)C)o3)C(=O)NC2=S)cc1	69.5	.	.	.	.	.	/	/	/	/	/
